Published values from different studies.
Each line is one published result; the experiments were not run side by side. In brackets after ≈: the same amount, converted by molar mass.
Organism: Candida albicans

Cc1ccc(N=Nc2c(N)nn3c(-c4ccco4)cc(-c4ccc(OCc5ccccc5)cc4)nc23)cc1  MFC (microbial killing; broth dilution; ATCC10231): 125 µg/mL (≈ 250 µM)
C[C@@H]1[C@H](O)[C@@H](C)/C=C/C=C/C=C/C=C/C=C/C=C/C=C/[C@H](O[C@@H]2O[C@H](C)[C@@H](O)[C@H](N)[C@@H]2O)C[C@@H]2O[C@](O)(C[C@@H](O)C[C@@H](O)[C@H](O)CC[C@@H](O)C[C@@H](O)CC(=O)O[C@H]1C)C[C@H](O)[C@H]2C(=O)O  MIC (microbial growth; broth dilution; SP3902; 48 h): < 0.25 µM
COc1ccc(N=Nc2c(N)nn3c(-c4ccco4)cc(-c4ccc(OCc5ccccc5)cc4)nc23)cc1  MFC (microbial killing; broth dilution; ATCC10231): 62.5 µg/mL (≈ 121 µM)
COc1ccc(C=NNC(=O)CSc2nc3c(C)cccc3c(=O)n2-c2ccccc2)cc1OS(C)(=O)=O  inhibition zone (microbial growth; well diffusion; 20 µg/mL): 4 mm
CC(=O)N1CCN(c2ccc(OCC3COC(Cn4ccnc4)(c4ccc(Cl)cc4Cl)O3)cc2)CC1 (stereo not shown)  MIC (microbial growth; broth dilution; 17546; 48 h): 1 µM
Nc1nn2c(-c3ccco3)cc(-c3ccc(OCc4ccccc4)cc3)nc2c1N=Nc1ccc(F)cc1  MFC (microbial killing; broth dilution; ATCC10231): 500 µg/mL (≈ 991 µM)
CS(=O)(=O)Oc1ccc(C=NNC(=O)CSc2nc3ccc(Cl)cc3c(=O)n2-c2ccccc2)cc1  inhibition zone (microbial growth; well diffusion; 20 µg/mL): 2 mm
OC(Cn1cncn1)(Cn1cncn1)c1ccc(F)cc1F  MIC (microbial growth; broth dilution; SP3876; 48 h): 16 µM
CCCCCCCCCCCC(=O)ON=C1C=CC(=C(C#N)c2ccccc2)C=C1  MFC (microbial killing; broth dilution; ATCC10231; 48 h): 512 µg/mL (≈ 1270 µM)
CCS(=O)(=O)Oc1ccc(C=NNC(=O)CSc2nc3c(C)cccc3c(=O)n2-c2ccccc2)cc1  inhibition zone (microbial growth; well diffusion; 20 µg/mL): 3 mm
CC(=O)ON=C1C=CC(=C(C#N)c2ccccc2)C=C1  MFC (microbial killing; broth dilution; ATCC10231; 48 h): 4 µg/mL (≈ 15.1 µM)
C[C@@H]1[C@H](O)[C@@H](C)/C=C/C=C/C=C/C=C/C=C/C=C/C=C/[C@H](O[C@@H]2O[C@H](C)[C@@H](O)[C@H](N)[C@@H]2O)C[C@@H]2O[C@](O)(C[C@@H](O)C[C@@H](O)[C@H](O)CC[C@@H](O)C[C@@H](O)CC(=O)O[C@H]1C)C[C@H](O)[C@H]2C(=O)O  inhibition zone (microbial growth; well diffusion; 20 µg/mL): 4 mm
OC(Cn1cncn1)(Cn1cncn1)c1ccc(F)cc1F  MIC (microbial growth; broth dilution; SN152; 24 h): 2 µg/mL
